Calls of active or inactive are those of the source. The calls are words filed in the database; no cut-off is given here. Residues, ends and D or L forms follow the SMILES beside them. *: point of attachment. X5 = CCCCCCCCCCCCCCCCCCCC(=O)N[C@@H](C*)C(=O)NCCCCCCCCCCCCCCCC; X2 = CCCCCCCCCCCCCCCCCC(=O)N[C@@H](C*)C(=O)NCCCCCCCCCCCCCCCC; X6 = CCCCCCCCCCCCCC(=O)N[C@@H](C*)C(=O)NCCCCCCCCCCCC; X3 = CCCCCCCCCCCCCC(=O)N[C@@H](C*)C(=O)NCCCCCCCCCC; X4 = CCCCCCCCCCCCCC(=O)N[C@@H](C*)C(=O)NCCCCCCCC; X7 = CCCCCCCCCCCCCC(=O)N[C@@H](C*)C(=O)NCCCCCC; Arachidoyl = CCCCCCCCCCCCCCCCCCCC(=O)*; Stearoyl = CCCCCCCCCCCCCCCCCC(=O)*; Myristoyl = CCCCCCCCCCCCCC(=O)*
Legend:
THP-1 = experiment: Cytotoxicity against THP1 cells by MTT assay; type: functional, cell-based
Summary of the method: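 THP-1 cells (RPMI 1640 with 10% FCS, 37 °C, 5% CO2) were exposed to lipolanthionine peptides plus Pam3Cys-SK4-OH (50 nM) for 5 h. After part of the supernatant was removed for ELISA, MTT (1 mg/mL) was added for 4 h. Formazan was dissolved in 10% SDS in 10 mM HCl. A570 was read relative to untreated control cells.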

Toll-like receptor 2 [1] = target: T1, Toll-like receptor 2 (Homo sapiens, UniProt O60603); experiment: Inhibition of TLR2 agonist Pam3Cys-Ser-(Lys)4-OH-mediated IL8 secretion in THP1 cells; type: functional, cell-based, THP-1; conditions: for Activity: THP-1
T1 sequence (O60603 whole entry): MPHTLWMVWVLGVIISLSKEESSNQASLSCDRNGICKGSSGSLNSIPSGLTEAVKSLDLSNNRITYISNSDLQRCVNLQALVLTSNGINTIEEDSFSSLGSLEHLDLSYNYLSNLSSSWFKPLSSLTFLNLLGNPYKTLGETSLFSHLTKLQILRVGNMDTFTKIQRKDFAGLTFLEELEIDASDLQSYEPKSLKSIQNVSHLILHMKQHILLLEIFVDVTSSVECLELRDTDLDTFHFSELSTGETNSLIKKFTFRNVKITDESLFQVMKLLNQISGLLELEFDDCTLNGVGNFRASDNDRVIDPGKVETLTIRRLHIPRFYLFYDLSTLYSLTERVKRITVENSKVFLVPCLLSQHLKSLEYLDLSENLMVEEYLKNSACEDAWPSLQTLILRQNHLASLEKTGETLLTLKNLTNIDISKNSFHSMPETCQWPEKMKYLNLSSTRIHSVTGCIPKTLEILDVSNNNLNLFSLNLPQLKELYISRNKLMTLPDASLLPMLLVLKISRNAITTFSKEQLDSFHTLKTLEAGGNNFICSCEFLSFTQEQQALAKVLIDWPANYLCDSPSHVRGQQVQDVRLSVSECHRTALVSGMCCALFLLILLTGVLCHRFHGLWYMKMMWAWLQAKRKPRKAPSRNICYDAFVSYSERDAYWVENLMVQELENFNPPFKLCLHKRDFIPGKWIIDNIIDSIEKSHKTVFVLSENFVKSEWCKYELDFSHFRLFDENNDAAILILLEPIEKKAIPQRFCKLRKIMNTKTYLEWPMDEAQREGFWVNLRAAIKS
Summary of the method: (§1)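 THP-1 cells, 4 × 10⁴ per well in RPMI 1640/10% FCS, were preincubated with peptides (0.78–25 µM, from 10 mM DMSO stocks) for 10 min at 37 °C. Pam3Cys-SK4-OH (50 nM) was then added for 5 h at 37 °C. IL-8 in cell-free supernatants was measured by matched-pair ELISA against DMSO-matched agonist controls. Triplicates, SD shown.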

Toll-like receptor 2 [2] = target: T1, Toll-like receptor 2; experiment: Inhibition of TLR2-mediated IL-8 secretion in THP-1 cells; type: functional, cell-based; summary of the method: as §1
Toll-like receptor 2 [3] = target: T1, Toll-like receptor 2; experiment: Inhibition of TLR2 agonist Pam3Cys-Ser-(Lys)4-OH-mediated IL8 secretion in THP1 cells at 25 uM; type: functional, cell-based; conditions: THP-1
Summary of the method: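 THP-1 cells, 4 × 10⁴ per well, were preincubated for 10 min at 37 °C with peptide at a single 25 µM concentration (from 10 mM DMSO stock), with or without Pam3Cys-SK4-OH (50 nM), then incubated 5 h at 37 °C. IL-8 was measured by ELISA in cell-free supernatants and expressed relative to agonist plus equal-solvent control. Triplicates, SD.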

| Compound | IC50 (Toll-like receptor 2 [1]) [µM] | Activity (Toll-like receptor 2 [1]) | Activity (Toll-like receptor 2 [2]) | Activity (Toll-like receptor 2 [3]) | Activity (THP-1) |
| --- | --- | --- | --- | --- | --- |
| CCCCCCCCCCCCCC(=O)N[C@@H](CSC[C@H](NC(=O)CCCCCCCCCCCCC)C(=O)N[C@@H](CO)C(=O)N[C@@H](CCCCN)C(=O)N[C@@H](CCCCN)C(=O)N[C@@H](CCCCN)C(=O)N[C@@H](CCCCN)C(N)=O)C(=O)NCCCCCC (Myristoyl-C(X7)SKKKK-NH2) | – | – | – | – | inactive |
| CCCCCCCCCCCCCC(=O)N[C@@H](CSC[C@@H](NC(=O)CCCCCCCCCCCCC)C(=O)N[C@@H](CO)C(=O)N[C@@H](CCCCN)C(=O)N[C@@H](CCCCN)C(=O)N[C@@H](CCCCN)C(=O)N[C@@H](CCCCN)C(N)=O)C(=O)O | – | inactive | Active | – | inactive |
| CCCCCCCCCCCCCC(=O)N[C@@H](CSC[C@H](NC(=O)CCCCCCCCCCCCC)C(=O)N[C@@H](CO)C(=O)N[C@@H](CCCCN)C(=O)N[C@@H](CCCCN)C(=O)N[C@@H](CCCCN)C(=O)N[C@@H](CCCCN)C(N)=O)C(=O)NCCCCCCCCCC (Myristoyl-C(X3)SKKKK-NH2) | – | – | Active | – | inactive |
| CCCCCCCCCCCCCC(=O)N[C@@H](CSC[C@H](NC(=O)CCCCCCCCCCCCC)C(=O)N[C@@H](CO)C(=O)N[C@@H](CCCCN)C(=O)N[C@@H](CCCCN)C(=O)N[C@@H](CCCCN)C(=O)N[C@@H](CCCCN)C(N)=O)C(=O)NCCCCCCCC (Myristoyl-C(X4)SKKKK-NH2) | – | – | Active | – | inactive |
| CCCCCCCCCCCCCC(=O)N[C@@H](CSC[C@@H](NC(=O)CCCCCCCCCCCCC)C(=O)O)C(=O)N[C@@H](CO)C(=O)N[C@@H](CCCCN)C(=O)N[C@@H](CCCCN)C(=O)N[C@@H](CCCCN)C(=O)N[C@@H](CCCCN)C(N)=O | – | inactive | Active | – | inactive |
| CCCCCCCCCCCCCCCCCCNC(=O)[C@H](CSC[C@H](NC(=O)CCCCCCCCCCCCC)C(=O)N[C@@H](CO)C(=O)N[C@@H](CCCCN)C(=O)N[C@@H](CCCCN)C(=O)N[C@@H](CCCCN)C(=O)N[C@@H](CCCCN)C(N)=O)NC(=O)CCCCCCCCCCCCC | – | – | Active | – | inactive |
| CCCCCCCCCCCCCC(=O)N[C@H](CSC[C@@H](NC(=O)CCCCCCCCCCCCC)C(=O)N[C@@H](CO)C(=O)N[C@@H](CCCCN)C(=O)N[C@@H](CCCCN)C(=O)N[C@@H](CCCCN)C(=O)N[C@@H](CCCCN)C(N)=O)C(=O)O | – | inactive | Active | – | inactive |
| CCCCCCCCCCCCCCCCNC(=O)[C@H](CSC[C@H](NC(=O)CCCCCCCCCCC)C(=O)N[C@@H](CO)C(=O)N[C@@H](CCCCN)C(=O)N[C@@H](CCCCN)C(=O)N[C@@H](CCCCN)C(=O)N[C@@H](CCCCN)C(N)=O)NC(=O)CCCCCCCCCCC | – | – | Active | Active | inactive |
| CCCCCCCCCCCCCCCCNC(=O)[C@H](CSC[C@H](NC(=O)CCCCCCCCC)C(=O)N[C@@H](CO)C(=O)N[C@@H](CCCCN)C(=O)N[C@@H](CCCCN)C(=O)N[C@@H](CCCCN)C(=O)N[C@@H](CCCCN)C(N)=O)NC(=O)CCCCCCCCC | – | – | Active | – | inactive |
| CCCCCCCCCCCCCC(=O)N[C@@H](CSC[C@H](NC(=O)CCCCCCCCCCCCC)C(=O)N[C@@H](CO)C(=O)N[C@@H](CCCCN)C(=O)N[C@@H](CCCCN)C(=O)N[C@@H](CCCCN)C(=O)N[C@@H](CCCCN)C(N)=O)C(=O)O | – | inactive | Active | – | inactive |

More lines, main results first:

| IC50 (Toll-like receptor 2 [1]) [µM] | Activity (Toll-like receptor 2 [1]) | Activity (Toll-like receptor 2 [2]) | Activity (Toll-like receptor 2 [3]) | Compound | Activity (THP-1) |
| --- | --- | --- | --- | --- | --- |
| 5 | 68% | – | – | CCCCCCCCCCCCCCCC(=O)O [PALMITIC ACID] | – |
| – | – | Active | Active | CCCCCCCCCCCCCCCCNC(=O)[C@H](CSC[C@H](NC(=O)CCCCCCCCCCCCCCC)C(=O)N[C@@H](CO)C(=O)N[C@@H](CCCCN)C(=O)N[C@@H](CCCCN)C(=O)N[C@@H](CCCCN)C(=O)N[C@@H](CCCCN)C(N)=O)NC(=O)CCCCCCCCCCCCCCC | inactive |
| – | – | Active | – | CCCCCCCCCCCCCCCCNC(=O)[C@H](CSC[C@H](NC(=O)CCCCCCC)C(=O)N[C@@H](CO)C(=O)N[C@@H](CCCCN)C(=O)N[C@@H](CCCCN)C(=O)N[C@@H](CCCCN)C(=O)N[C@@H](CCCCN)C(N)=O)NC(=O)CCCCCCC | inactive |
| – | – | Active | – | CCCCCCCCCCCCCCCCNC(=O)[C@H](CS(=O)(=O)C[C@H](NC(=O)CCCCCCCCCCCCCCC)C(=O)N[C@@H](CO)C(=O)N[C@@H](CCCCN)C(=O)N[C@@H](CCCCN)C(=O)N[C@@H](CCCCN)C(=O)N[C@@H](CCCCN)C(N)=O)NC(=O)CCCCCCCCCCCCCCC | inactive |
| – | – | Active | – | CCCCCCCCCCCCCCCCNC(=O)[C@H](C[S+]([O-])C[C@H](NC(=O)CCCCCCCCCCCCCCC)C(=O)N[C@@H](CO)C(=O)N[C@@H](CCCCN)C(=O)N[C@@H](CCCCN)C(=O)N[C@@H](CCCCN)C(=O)N[C@@H](CCCCN)C(N)=O)NC(=O)CCCCCCCCCCCCCCC (some centres undefined) | inactive |
| – | – | Active | – | CCCCCCCCCCCCCCCCNC(=O)[C@H](CSC[C@@H](NC(=O)CCCCCCCCCCCCC)C(=O)N[C@@H](CO)C(=O)N[C@@H](CCCCN)C(=O)N[C@@H](CCCCN)C(=O)N[C@@H](CCCCN)C(=O)N[C@@H](CCCCN)C(N)=O)NC(=O)CCCCCCCCCCCCC | inactive |
| – | – | Active | – | CCCCCCCCCCCCCCCCCCCC(=O)N[C@@H](CSC[C@H](NC(=O)CCCCCCCCCCCCCCCCCCC)C(=O)N[C@@H](CO)C(=O)N[C@@H](CCCCN)C(=O)N[C@@H](CCCCN)C(=O)N[C@@H](CCCCN)C(=O)N[C@@H](CCCCN)C(N)=O)C(=O)NCCCCCCCCCCCCCCCC (Arachidoyl-C(X5)SKKKK-NH2) | inactive |
| – | – | Active | Active | CCCCCCCCCCCCCCCCNC(=O)[C@H](CSC[C@H](NC(=O)CCCCCCCCCCCCC)C(=O)N[C@@H](CO)C(=O)N[C@@H](CCCCN)C(=O)N[C@@H](CCCCN)C(=O)N[C@@H](CCCCN)C(=O)N[C@@H](CCCCN)C(N)=O)NC(=O)CCCCCCCCCCCCC | inactive |
| – | – | Active | – | CCCCCCCCCCCCCCCCNC(=O)[C@@H](CSC[C@H](NC(=O)CCCCCCCCCCCCC)C(=O)N[C@@H](CO)C(=O)N[C@@H](CCCCN)C(=O)N[C@@H](CCCCN)C(=O)N[C@@H](CCCCN)C(=O)N[C@@H](CCCCN)C(N)=O)NC(=O)CCCCCCCCCCCCC | inactive |
| – | – | Active | – | CCCCCCCCCCCCCCNC(=O)[C@H](CSC[C@H](NC(=O)CCCCCCCCCCCCC)C(=O)N[C@@H](CO)C(=O)N[C@@H](CCCCN)C(=O)N[C@@H](CCCCN)C(=O)N[C@@H](CCCCN)C(=O)N[C@@H](CCCCN)C(N)=O)NC(=O)CCCCCCCCCCCCC | inactive |
| – | – | Active | – | CCCCCCCCCCCCCCCCNC(=O)[C@H](CSC[C@H](NC(=O)CCCCC)C(=O)N[C@@H](CO)C(=O)N[C@@H](CCCCN)C(=O)N[C@@H](CCCCN)C(=O)N[C@@H](CCCCN)C(=O)N[C@@H](CCCCN)C(N)=O)NC(=O)CCCCC | inactive |
| – | – | Active | – | CCCCCCCCCCCCCC(=O)N[C@@H](CSC[C@H](NC(=O)CCCCCCCCCCCCC)C(=O)N[C@@H](CO)C(=O)N[C@@H](CCCCN)C(=O)N[C@@H](CCCCN)C(=O)N[C@@H](CCCCN)C(=O)N[C@@H](CCCCN)C(N)=O)C(=O)NCCCCCCCCCCCC (Myristoyl-C(X6)SKKKK-NH2) | inactive |
| – | – | Active | – | CCCCCCCCCCCCCCCCNC(=O)[C@@H](CSC[C@@H](NC(=O)CCCCCCCCCCCCC)C(=O)N[C@@H](CO)C(=O)N[C@@H](CCCCN)C(=O)N[C@@H](CCCCN)C(=O)N[C@@H](CCCCN)C(=O)N[C@@H](CCCCN)C(N)=O)NC(=O)CCCCCCCCCCCCC | inactive |
| – | – | Active | – | CCCCCCCCCCCCCCCCCC(=O)N[C@@H](CSC[C@H](NC(=O)CCCCCCCCCCCCCCCCC)C(=O)N[C@@H](CO)C(=O)N[C@@H](CCCCN)C(=O)N[C@@H](CCCCN)C(=O)N[C@@H](CCCCN)C(=O)N[C@@H](CCCCN)C(N)=O)C(=O)NCCCCCCCCCCCCCCCC (Stearoyl-C(X2)SKKKK-NH2) | inactive |

— ChEMBL document CHEMBL1139026, “Lipolanthionine peptides act as inhibitors of TLR2-mediated IL-8 secretion. Synthesis and structure-activity relationships” (J Med Chem, 2006)
